Legend:
[1] = test system: Rat; assay: concentration in liver after dosing; settings: dosed: Perfluorohexane-1-sulphonic acid – potassium salt, 16 mg/kg, oral
[2] = test system: Rat; assay: concentration in brain after dosing; settings: 3 h; dosed: Perfluorohexane-1-sulphonic acid – potassium salt; 16 mg/kg; oral; Female; Harlan Sprague Dawley
[3] = test system: Rat; assay: concentration in kidney after dosing; settings: 528 h; dosed: Perfluorohexane-1-sulphonic acid – potassium salt; 16 mg/kg; oral; Female; F344
[4] = test system: Rat; assay: concentration in liver after dosing; settings: 6 h; dosed: Perfluorohexane-1-sulphonic acid – potassium salt; 16 mg/kg; oral; Female; F344
[5] = test system: Rat; assay: concentration in kidney after dosing; settings: 192 h; dosed: Perfluorohexane-1-sulphonic acid – potassium salt; 16 mg/kg; oral; Female; Harlan Sprague Dawley
[6] = test system: Rat; assay: concentration in liver after dosing; settings: 96 h; dosed: Perfluorohexane-1-sulphonic acid – potassium salt; 16 mg/kg; oral; Female; Harlan Sprague Dawley
[7] = test system: Rat; assay: concentration in kidney after dosing; settings: 12 h; dosed: Perfluorohexane-1-sulphonic acid – potassium salt; 16 mg/kg; oral; Female; Harlan Sprague Dawley
[8] = test system: Rat; assay: concentration in plasma after dosing; settings: 2 h; dosed: Pyridine; 5 mg/kg; oral; Male; F344
[9] = test system: Rat; assay: concentration in plasma after dosing; settings: 50 min; dosed: Pyridine; 10 mg/kg; iv; Male; F344
[10] = test system: Rat; assay: concentration in plasma after dosing; settings: dosed: Pyridine, 5 mg/kg, iv, Male, F344
[11] = test system: Hamster; assay: concentration in plasma after dosing; settings: dosed: 2,4-Dichlorophenoxyacetic acid, 40 mg/kg, oral, Male, Syrian Golden
Method in brief: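 Concentration-versus-time or amount-versus-time points were compiled from published in vivo toxicokinetic studies and from two structured collections. The studies were found by PubMed searching, classifier screening and manual review. Points were mostly digitised from plot screenshots with WebPlotDigitizer, otherwise copied from tables, and kept in the reported units. Dose, route, subject details and medium were curated by hand from each paper, and sampling and analytical methods follow each source and were often unreported.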

[12] = test system: Rat; assay: concentration in plasma after dosing; settings: dosed: Methyleugenol, 37 mg/kg, iv, Male, F344
[13] = test system: Rat; assay: concentration in plasma after dosing; settings: dosed: Methyleugenol, 37 mg/kg, oral, Male, F344/N
[14] = test system: Rat; assay: concentration in plasma after dosing; settings: dosed: Methyleugenol, 37 mg/kg, iv, Female, F344
[15] = test system: Rat; assay: concentration in plasma after dosing; settings: 20 min; dosed: Methyleugenol; 37 mg/kg; oral; Male; F344/N
[16] = test system: Rat; assay: concentration in plasma after dosing; settings: dosed: Methyleugenol, 37 mg/kg, oral, Female, F344/N
[17] = test system: Mouse; assay: concentration in plasma after dosing; settings: 2 h; dosed: 2-Hydroxy-4-methoxybenzophenone; 50 mg/kg; iv; Male; B6C3F1
[18] = test system: Rat; assay: concentration in plasma after dosing; settings: 4 h; dosed: 2-Hydroxy-4-methoxybenzophenone; 500 mg/kg; oral; Male; F344
[19] = test system: Mouse; assay: concentration in plasma after dosing; settings: 0.25 h; dosed: 2-Hydroxy-4-methoxybenzophenone; 500 mg/kg; oral; Female; B6C3F1
[20] = test system: Rat; assay: concentration in plasma after dosing; settings: 0.25 h; dosed: 2-Hydroxy-4-methoxybenzophenone; 500 mg/kg; oral; Female; F344
[21] = test system: Mouse; assay: concentration in plasma after dosing; settings: dosed: 2-Hydroxy-4-methoxybenzophenone, 100 mg/kg, oral, Female, B6C3F1
[22] = test system: Rat; assay: concentration in plasma after dosing; settings: dosed: 2-Hydroxy-4-methoxybenzophenone, 250 mg/kg, oral, Male, F344
[23] = test system: Rat; assay: concentration in plasma after dosing; settings: 5 min; dosed: alpha-Thujone; 50 mg/kg; oral; Female; Harlan Sprague Dawley
[24] = test system: Rat; assay: concentration in plasma after dosing; settings: 0.5 h; dosed: alpha-Thujone; 50 mg/kg; oral; Female; Harlan Sprague Dawley
[25] = test system: Rat; assay: concentration in plasma after dosing; settings: 0.5 h; dosed: alpha-Thujone; 25 mg/kg; oral; Male; Harlan Sprague Dawley
[26] = test system: Rat; assay: concentration in brain after dosing; settings: 3 h; dosed: alpha-Thujone; 25 mg/kg; oral; Male; Harlan Sprague Dawley
[27] = test system: Rat; assay: concentration in plasma after dosing; settings: 5 min; dosed: alpha-Thujone; 25 mg/kg; oral; Male; Harlan Sprague Dawley
[28] = test system: Rat; assay: concentration in plasma after dosing; settings: 0.5 h; dosed: Primidone; 80 mg/kg; oral; Female; Harlan Sprague-Dawley
[29] = test system: Rat; assay: concentration in plasma after dosing; settings: 1.5 h; dosed: Primidone; 80 mg/kg; oral; Female; F344
[30] = test system: Rat; assay: concentration in plasma after dosing; settings: 0.25 h; dosed: Primidone; 30 mg/kg; oral; Female; F344
[31] = test system: Rat; assay: concentration in plasma after dosing; settings: 3 h; dosed: Primidone; 130 mg/kg; oral; Female; F344

O=S(=O)([O-])C(F)(F)C(F)(F)C(F)(F)C(F)(F)C(F)(F)C(F)(F)F.[K+] [Perfluorohexane-1-sulphonic acid – potassium salt]
concentration in liver [ng/g], [1]
Settings | 3 h | 6 h | 12 h | 24 h | 48 h | 96 h | 192 h | 528 h | 1200 h
Female, F344 | 67800 | 62400 | 68600 | 58000 | – | – | 47000 | 27600 | –
Female, Harlan Sprague Dawley | 49500 | 49000 | 33300 | 26100 | 14000 | 6030 | 1460 | – | –
Male, Harlan Sprague Dawley | – | – | – | – | – | – | – | – | 14800

Settings | concentration in brain [ng/g] | concentration in kidney [ng/g] | concentration in liver [ng/g]
[2] | 1560 | – | –
[3] | – | 10000 | –
[4] | – | – | 87400
[5] | – | 1650 | –
[6] | – | – | 6730
[7] | – | 25000 | –

c1ccncc1 [Pyridine]
Settings | concentration in plasma [ng/mL]
[8] | 2730
[9] | 4150

[10]
Settings | concentration in plasma [ng/mL]
0.5 h | 3400
8 h | 874

O=C(O)COc1ccc(Cl)cc1Cl [2,4-Dichlorophenoxyacetic acid]
[11]
Settings | concentration in plasma [ng/mL]
0.25 h | 70500
0.5 h | 36800
1 h | 80100
1.5 h | 14000
2 h | 20500
4 h | 2580
5 min | 102000

C=CCc1ccc(OC)c(OC)c1 [Methyleugenol]
Settings | concentration in plasma [ng/mL]
[12], 0.5 h | 3440
[12], 0.75 h | 3090
[13], 5 min | 670
[13], 6 h | 11.6
[14], 0.25 h | 9760
[14], 1.5 h | 576
[16], 2 h | 25.2
[16], 2 min | 13.3

Settings | concentration in plasma [ng/mL]
[15] | 246

O=C(c1ccccc1)c1ccc(O)cc1O [2,4-Dihydroxybenzophenone]
Settings | concentration in plasma [ng/mL]
[17] | 217
[18] | 181
[19] | 5480
[20] | 781

concentration in plasma [ng/mL]
Settings | 0.25 h | 0.5 h | 2 h | 2.5 min | 10 h | 10 min
[21] | 276 | – | 92.3 | 63.7 | – | 130
[22] | – | 888 | – | – | 75.5 | –

CC(C)[C@]12CC(=O)[C@H](C)[C@H]1C2 [alpha-Thujone]
Settings | concentration in brain [ng/g] | concentration in plasma [ng/mL]
[23] | – | 343
[24] | – | 5000
[25] | – | 337
[26] | 130 | –
[27] | – | 104

CCC1(c2ccccc2)C(=O)NCNC1=O [Primidone]
Settings | concentration in plasma [ng/mL]
[28] | 22900
[29] | 70300
[30] | 12300
[31] | 50400
